From PubChem
A selection: hits, their analogues and other compounds. The true share with any hit is near 3.1%.
Beta apoptosis = beta cell apoptosis inhibition; AID 435005; protection from apoptosis, % (no concentration beside the values); INS-1E cytokine-induced death, ATP luminescence, 48 h; percent of positive-control rescue, neutral wells zero; actives 0.8% (n = 300,000);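 active = Every replicate reaches about 75%, or at least half do and their mean reaches it too, limit read from the data; inconclusive = At least half of replicates reach the limit but their mean does not; inactive = Under half of replicates reach the limit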;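 also: higher means more ATP so stronger rescue from cytokine killing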
CSC inhib = cancer stem cell inhibition; cancer stem cell-like cells viability, luminescence; inhibition, % at 7.5 µM; actives 1.1% (n = 300,000); AID 2717; in the data active = inhibition above about 75%; inconclusive = no clear call, values can overlap the other calls; tested in HMLE shEcad cells
Calb FLC = affects C. albicans growth with fluconazole; growth inhibition, % (test concentration not listed); AID 1979; actives 0.57% (n = 300,000); C. albicans CaCi-2 (fluconazole-resistant clinical isolate) + fluconazole, Alamar Blue growth, 48 h;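 active = growth inhibition above about 58% in most replicates, limit read from the data, passing the limit was not always enough; inconclusive = exactly half the replicates above a set limit; inactive = most replicates below a set limit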;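 also: all wells also contain fluconazole at 8 µg/ml as a sub-toxic cotreatment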
PolyA inhibitor = yeast polyadenylation inhibition; S. cerevisiae SKY197-pL101 polyadenylation reporter, beta-gal luminescence; efflux-impaired pdr1/pdr3 knockout yeast; score 100 = 6 SD above DMSO; activity score, % at 12 µM; actives 0.02% (n = 300,000); AID 1875;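 active = lowest replicate activity score at least 50, where 100 means six control SD above control mean; inconclusive = lowest score under 50 but half or more replicates reach 50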;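 also: yeast exposed to compound for 9 h at 30 °C; higher score means more reporter readthrough which indicates perturbed polyadenylation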
HIF activator = HIF pathway transcriptional activation; activation, % at 7.5 µM (by protocol); actives 0.32% (n = 300,000); AID 1910; U2OS HRE-luciferase reporter, luminescence; normalized: DMSO 0%, desferrioxamine 100%;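 active = mean activation of at least 10% of the iron chelator positive control signal, with at least half of replicates also reaching 10%; inconclusive = mean and replicate majority disagree about reaching 10%; inactive = mean and most replicates under 10%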
T cruzi repl = blocks replication of Trypanosoma cruzi. T. cruzi beta-gal in NIH3T3, luminescence, 90 h. inhibition, % (concentration not given with the values). actives 1.4% (n = 300,000);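 active = mean inhibition across valid replicates above about 55%, limit read from the data; inconclusive = mean below that limit but half or more replicates reach it; inactive = mean below it, under half of replicates reach it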;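 also: signal also drops with host cell toxicity which is not excluded here; higher percent means less beta-gal luminescence so fewer parasites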
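assay system = mouse NIH/3T3 fibroblasts infected with β-gal-expressing T. cruzi Tulahuen C4 | input = 5,000 NIH/3T3 host cells per well | buffer or medium = DMEM plus 2% FBS | timing = 3 h host attachment, then at least 90 h co-culture | measured by = GalScreen luminescence, 60 min | evaluation = luminescence reflecting intracellular parasite burden, expressed as percent inhibition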
A number is an active result; - = inactive; ? = inconclusive; . = no result shown.

SMILES	Beta apoptosis	CSC inhib	Calb FLC	PolyA inhibitor	HIF activator	T cruzi repl
CCCOc1ccc(CSc2nc3ccccc3[nH]2)cc1	112.3	-	-	-	-	-
COc1ccc(CN(C)CC(=O)c2c(N)n(Cc3ccccc3)c(=O)n(C)c2=O)c(OC)c1	-	-	-	-	-	59
Cc1ccc(C(=O)OCC(=O)NCc2ccc3c(c2)OCO3)o1	-	-	.	.	.	.
Cc1ccc(NC(=O)c2c(Cl)nc3ccccn23)cc1	-	-	-	-	-	-
CCOc1ccc(CN2CCN(Cc3nc4c(s3)CCCC4)CC2CCO)cc1 (stereo not drawn)	-	-	-	-	-	57.2
COc1ccc(N(C(=O)CCl)C(C(=O)NCCc2ccccc2)c2cccs2)cc1Cl (stereo not drawn)	98	109	-	-	-	63
O=C(c1ccc([N+](=O)[O-])s1)N1CCc2ccccc21	-	.	-	-	-	-
NC(=O)N/N=C/c1cn(-c2ccccc2)nc1-c1cccs1	-	-	-	-	-	-
CN(C(=O)CN1CCN(c2cnn(-c3ccccc3)c(=O)c2Cl)CC1)C1CCS(=O)(=O)C1 (stereo not drawn)	-	.	.	.	.	.
Cc1cc2oc(=O)cc(CN3CCN(S(=O)(=O)/C=C/c4ccccc4)CC3)c2cc1C	-	-	-	-	-	66
COC(=O)Nc1ccc(NC(C)=O)cc1	-	-	-	-	-	-
CN1CCN(c2ccccc2NC(=O)c2ccc(N3CCCC3)c([N+](=O)[O-])c2)CC1	.	.	-	-	-	-
COc1ccccc1C1CC(c2ccc(NS(C)(=O)=O)cc2)=NN1C(=O)c1ccccc1 (stereo not drawn)	-	-	?	-	-	-
CCOC(=O)C[C@H]1c2ccc(C(F)(F)F)cc2S(=O)(=O)N1C(C)(C)C	-	-	-	-	-	-
COc1ccc(C(=O)Nc2cccc(/C=C/c3nc4ccccc4c(=O)[nH]3)c2)cc1	-	78	-	-	-	-
CCCOc1ccc(CCC(=O)N/N=C/c2ccc([N+](=O)[O-])o2)cc1	-	-	-	-	-	-
Cc1cc(C)cc(N(C(=O)c2sc(C)nc2C)C(C(=O)NC(C)(C)C)c2ccncc2)c1 (stereo not drawn)	-	-	-	-	-	-
CCCCC(CC)CN=C(N)NC(N)=NCCCCCCN=C(N)NC(N)=NCC(CC)CCCC (stereo not drawn)	114	103	.	.	.	.
CC1=NN(C(N)=S)C(=O)C1N=Nc1cccc(Cl)c1C (stereo not drawn)	-	-	-	-	-	-
Nc1[nH]n2c(=O)cc(-c3ccccc3)nc2c1N=Nc1ccc(S(N)(=O)=O)cc1	-	-	-	-	-	-
Cc1ccc(S(=O)(=O)N(C(=O)c2ccco2)c2cc3sc(=O)oc3c3ccccc23)cc1	-	-	-	-	-	-
CNc1cc(C)nc(-n2nc(C)cc2C)n1	-	-	-	-	-	-
CCC(=O)NNc1ccc(Br)cc1	-	80	-	-	-	-
O=C(Cn1c(=O)n(Cc2ccco2)c(=O)c2c3c(sc21)CCCCC3)Nc1ccccc1	-	-	-	-	-	-
Cc1ccc(S(=O)(=O)N2CCOCC2)cc1C(=O)Nc1nc(-c2ccccn2)cs1	76.0	-	.	.	.	.
SMILES	Beta apoptosis	CSC inhib	Calb FLC	PolyA inhibitor	HIF activator	T cruzi repl
CCN(CC(=O)NCc1cccs1)C(=O)c1ccc(S(=O)(=O)Nc2ccccc2C)cc1	-	-	-	-	-	-
C#CCOCCOCCOCCNc1nc(N2CCN(C(=O)CCCCCCCCCCNC(=O)[C@@H](CCSC)n3cc(CCO)nn3)CC2)nc(N2CCN(C(=O)CCCCCCCCCCNC(=O)[C@H]([C@@H](C)CC)n3cc(CCCCCN)nn3)CC2)n1	99	-	.	.	.	.
CCOc1ccccc1CN1CCN(S(C)(=O)=O)CC1	-	-	-	-	14	-
Cn1c(-c2c(N)n(C3CCCC3)c3nc4ccccc4nc23)nc2ccccc21	-	-	-	-	-	73.5
COc1ccc(S(=O)(=O)NCc2cc(-c3ccccc3Cl)no2)cc1	-	-	-	-	-	-
CC(=O)Nc1ccc(Nc2nc(C)c([N+](=O)[O-])c(Nc3ccc(NC(C)=O)cc3)n2)cc1	-	-	-	-	469	-
Cc1nnc(SCC(=O)c2ccc(C(C)C)cc2)s1	-	.	-	-	-	-
CCCCCCc1cc2cc(C(=O)Nc3ccccc3)c(=O)oc2cc1O	112.3	99.7	-	-	.	-
O=C1C=C(Nc2ccccc2O)c2ccccc2C1=O	113	99	-	-	-	-
Cc1ccsc1C(=O)OCC(=O)NCCNC(=O)COC(=O)c1sccc1C	-	-	-	-	-	-
COc1ccc(-n2nc3c(c2NC(=O)C(C)Oc2ccccc2)CS(=O)C3)cc1 (stereo not drawn)	-	-	-	-	-	-
COc1cccc(NC(=O)CN(C)C(=O)CSc2nc(C)cc(C)n2)c1	-	.	.	.	.	.
CCc1ccccc1Oc1ccc(S(=O)(=O)N2CCN(C)CC2)cn1	-	-	-	-	-	-
COc1ccc(Br)cc1C(C[N+](=O)[O-])c1c(N)n(C)c(=O)n(C)c1=O (stereo not drawn)	-	83	-	-	-	-
COc1cccc2c1SCc1ccccc1C2CC(N)=O (stereo not drawn)	.	-	-	-	-	-
CC(=O)OCC1O[C@@H](O[C@@H]2C[C@H]3C(C)(C)[C@H](OC(C)=O)CC[C@]3(C)[C@H]3CC[C@]45C[C@]4(CC[C@H]5[C@@H](C)C[C@@H](O)[C@H](O)C(C)(C)O)[C@@]32C)[C@H](O)[C@@H](O)[C@@H]1O (stereo partly drawn)	111	102	-	-	-	-
Cc1ccc(C(=O)Nc2nc(=O)[nH]s2)cc1	-	-	-	-	-	-
COc1ccccc1Nc1nc(N)nc(CSC(=S)N2CCN(c3ccccc3)CC2)n1	-	-	-	-	-	63
CCOc1ccccc1CN1CCN(Cc2cccc3c2OCO3)CC1CCO (stereo not drawn)	-	-	-	-	-	-
Cc1ccc2c(c1)C1CN(C)CCC1N2S(=O)(=O)c1ccccc1F (stereo not drawn)	-	.	.	.	.	.
CNC(=S)N(CCc1c(C)[nH]c2ccc(C)cc12)Cc1ccco1	-	-	-	-	-	-
COc1ccc(C2=NN(C(=O)c3cccs3)C(c3ccccc3O)C2)cc1 (stereo not drawn)	-	.	-	-	-	60.5
Cc1ccc(-c2csc(NC(=O)c3ccc(F)cc3)c2C(=O)O)cc1	-	-	-	-	-	-
C=CCc1cccc(/C=N/NC(=O)CNc2ccccc2)c1O	90	-	-	-	-	-
O=C1c2cccc3c(Nc4ccccc4Cl)c([N+](=O)[O-])cc(c23)C(=O)N1CCO	-	-	-	-	-	59
Cc1ccc(NC(=O)COc2ccc(N(C)C(=O)C(C)(C)C)cc2)cc1S(=O)(=O)N1CCCCC1	115	-	.	.	.	.
CCCC(=O)NCCc1nc2cc([N+](=O)[O-])ccc2n1C	-	-	-	-	-	-
CC(C)c1ccc(C(C(=O)NC2CCCCC2)N(C(=O)c2ccccn2)c2cccnc2)cc1 (stereo not drawn)	-	-	-	-	-	-
O=C(Nc1cccc2ccccc12)c1ccc([N+](=O)[O-])s1	-	-	-	-	-	57
O=c1cc(N2CCCCC2)c(-c2ccccc2)nn1Cc1ccc(Cl)cc1	.	103	-	-	-	-
